Screens from PubChem BioAssay.
Arr AP2 block = inhibitors of beta-arrestin/AP2 binding, primary screen, biochemical, GPCR trafficking, flow cytometry; inhibition, % at 10 µM; FITC-arrestin peptide / GST-AP2 beads; AP2 beta2 appendage carries R879A mutation; 0.31% of 340,000 active;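 active means inhibition above a set limit, near 3 SD of compounds lacking own fluorescence, cut at about 54% in these data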
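Assay system: GST-AP2 R879A bound to glutathione beads, E. coli-expressed; Medium: PBS with 0.05% Tween 20 and 0.1% BSA; Also added: fluorescein-tagged arrestin peptide at 50 nM final; Timing: 12 min plus 1 h, RT; Measured by: flow cytometry, FL1 (488/535 nm); Evaluation: percent drop in bead-associated FITC signal.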
HDAC3 inhib = HDAC3 deacetylase inhibitors, primary screen, biochemical, fluorescence, cell-free homogeneous; Histone deacetylase 3 (Homo sapiens), O15379; recombinant HDAC3, fluorogenic peptide/trypsin coupled; inhibition, % at 8.3 µM; 0.15% of 320,000 active; in the data active means inhibition above about 26%, passing the limit was not always enough; inconclusive means no clear call, values can overlap the other calls
Pemphigus Ab inh = inhibitors of pemphigus antibody binding to DSG3, primary screen, biochemical, bead-based, flow cytometry, scFv-GFP | Desmoglein-3 (Homo sapiens), P32926 | DSG3-coupled beads, scFv-anti-DSG3-GFP binding; stronger effect = lower value | binding (percent of control), % at 10 µM | 0.48% of 310,000 active | AID 588358, 2011;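 active means binding more than 3 SD below its plate's average and above zero; inconclusive means below that plate limit but binding exactly zero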;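 further: hits lower antibody fragment binding to DSG3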
Target sequence (P32926 whole entry, looked up, the tested form may be a part): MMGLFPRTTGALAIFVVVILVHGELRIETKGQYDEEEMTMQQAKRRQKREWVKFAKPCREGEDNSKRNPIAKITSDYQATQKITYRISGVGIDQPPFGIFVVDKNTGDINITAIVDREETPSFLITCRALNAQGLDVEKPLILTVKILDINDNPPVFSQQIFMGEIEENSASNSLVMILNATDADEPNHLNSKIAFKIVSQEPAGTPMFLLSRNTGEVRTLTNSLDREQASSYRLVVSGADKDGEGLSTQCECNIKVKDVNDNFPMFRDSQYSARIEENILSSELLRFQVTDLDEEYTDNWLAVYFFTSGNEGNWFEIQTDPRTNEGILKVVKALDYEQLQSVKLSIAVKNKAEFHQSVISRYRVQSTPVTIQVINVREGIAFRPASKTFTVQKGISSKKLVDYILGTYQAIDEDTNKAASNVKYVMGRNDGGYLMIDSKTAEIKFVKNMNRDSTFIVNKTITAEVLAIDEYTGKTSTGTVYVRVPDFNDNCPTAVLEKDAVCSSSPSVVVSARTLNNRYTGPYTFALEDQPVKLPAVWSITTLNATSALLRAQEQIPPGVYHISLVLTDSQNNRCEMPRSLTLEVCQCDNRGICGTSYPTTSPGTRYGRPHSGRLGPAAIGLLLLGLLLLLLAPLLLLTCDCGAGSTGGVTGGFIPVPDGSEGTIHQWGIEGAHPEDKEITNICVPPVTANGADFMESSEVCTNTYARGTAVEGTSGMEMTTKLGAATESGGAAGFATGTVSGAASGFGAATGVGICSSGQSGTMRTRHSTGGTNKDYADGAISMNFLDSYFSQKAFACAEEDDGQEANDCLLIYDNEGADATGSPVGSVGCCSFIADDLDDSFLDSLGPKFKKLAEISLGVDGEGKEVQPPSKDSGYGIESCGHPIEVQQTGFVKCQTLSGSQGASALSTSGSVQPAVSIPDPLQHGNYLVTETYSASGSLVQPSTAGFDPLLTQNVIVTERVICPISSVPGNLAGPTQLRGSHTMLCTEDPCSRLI
LANA-H2B inh = blockers of LANA interaction with H2A/H2B – biochemical, FP readout, HTS, primary screen; Protein LANA1 (Human herpesvirus 8 type P (isolate GK18)), Q9QR71; cell-free LANA-H2A/H2B peptide, fluorescence polarization; inhibition, % (concentration not given with the values); 0.6% of 320,000 active; in the data active means inhibition mostly above about 10%, no sharp cut-off; inactive means mostly below about 6.7%
T cell modulator = modulators of CD8 T cell-vesicle binding, primary screen, mouse 2C CD8+ T cells, flow cytometry | 2C CD8+ T cell-vesicle binding; stronger effect = lower value | response (vesicle binding), % at 7 µM | 0.068% of 330,000 active;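 active means response, share of CD8 T cells binding vesicles, and their 90th percentile fluorescence all below set limits, cut at about 80% in these data, passing the limit was not always enough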;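 further: values below 100% mean blocked vesicle binding to the CD8+ T cells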
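Material: murine 2C transgenic CD8+ T lymphocytes / Also added: QL9-peptide-loaded Drosophila micro-vesicles bearing Ld, ICAM-1 and B7-1 / Schedule: binding step 1.5 h, 37 °C, antibody labelling 20 min, ice / Signal: flow cytometry, PE anti-B7-1 (FL2) versus Alexa647 anti-CD8 (FL8), PFA-fixed / Evaluation: percent CD8+ FL2 mean versus row control / Benchmarks: naked versus QL9-loaded vesicles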
Of the large screens only hits and unclear results are named; the others gave an inactive call. An excerpt weighted towards active compounds, which were near 1.5% of everything screened.

Cn1nc(C(=O)NC2CCCCC2)c2c1-c1ccccc1S(=O)(=O)C2	none
c1ccc(-c2nnc3n2-c2ccccc2SC3)cc1	none
CC(C)c1ccc(C2OCC(C)([N+](=O)[O-])CO2)cc1 (stereo not drawn)	none (no result: HDAC3 inhib, LANA-H2B inh, T cell modulator)
Nn1c(SCC(=O)Nc2ccc3c(c2)OCCO3)nncc1=O	LANA-H2B inh 12.9
COc1ccc(C)c2sc(NC(=O)CCS(=O)(=O)c3ccccc3)nc12	LANA-H2B inh 103
CCN(CCCc1ccccc1)CCCc1ccccc1	LANA-H2B inh 38 (no result: HDAC3 inhib)
O=c1c2ccccc2sn1-c1nccs1	Pemphigus Ab inh 28 (no result: HDAC3 inhib, LANA-H2B inh, T cell modulator)
CC(NC(=O)COC(=O)CN1C(=O)C2CCCCC2C1=O)c1ccccc1 (stereo not drawn)	none
O=C(CCC1CCCC1)NNC(=O)c1ccc(F)cc1	LANA-H2B inh 50
CCc1ccc(CNC(=O)CCS(=O)(=O)Cc2ccc(C)cc2)cc1	none
O=C(c1cccn2c(=O)c3ccccc3nc12)N1CCN(c2ccccn2)CC1	none
O=C1CCCN2N=C(SCC(=O)Nc3cccc(Cl)c3)SC2=N1	LANA-H2B inh 26
CCOC(=O)COn1c(=O)c(-c2cccs2)[n+]([O-])c2ccccc21	HDAC3 inhib 53 (no result: Pemphigus Ab inh)
S=C(NCc1ccccc1)N/N=C/c1cccs1	LANA-H2B inh 12.6
COc1ccc(NC2=C(Cl)C(=O)N(c3ccccc3)C2=O)c(OC)c1	LANA-H2B inh 15.4
CCCCC1(CC)SCC(=O)NC1=O (stereo not drawn)	none (no result: HDAC3 inhib, LANA-H2B inh, T cell modulator)
C[C@@H]1CN(S(=O)C(C)(C)C)[C@@H](CCO)/C1=C\c1ccccc1 (stereo partly drawn)	none (no result: HDAC3 inhib, LANA-H2B inh, T cell modulator)
Cc1cc(NC(=O)c2cc(-c3ccccc3C)nc3ccccc23)no1	none
COC(=O)c1cc(-c2ccc3c(c2)OCO3)nc2ccccc12	none
O=C(Nc1ccc(S(=O)(=O)N2CCCC2)cc1)c1cccs1	none
Cc1nc(NNC(=O)c2ccc(Cl)cc2Cl)cc(-c2ccccc2)n1	Pemphigus Ab inh 70.9
O=C(COC(=O)/C=C/c1cccc(Cl)c1)Nc1c(F)cccc1F	Pemphigus Ab inh -5.5
CCCCNC(=O)C(=O)NCc1ccncc1	none
CCn1c(-c2csc(-c3ccccc3)n2)n[nH]c1=S	Pemphigus Ab inh -34.0
CCCCCC(=O)N(O)C1CC(=O)N(c2ccccc2)C1=O (stereo not drawn)	HDAC3 inhib 75
Cc1ccc(S(=O)(=O)CC(=O)c2cc3cccc(C)c3oc2=O)cc1	Pemphigus Ab inh 49
CCCNC(=O)N1CCC(c2nc3ccccc3s2)CC1	none
CN(CC(=O)Nc1ccc(F)cc1)CC(=O)N1CCCCCC1	none (no result: Pemphigus Ab inh)
COc1cccc(/C=N/NC(=S)NCCc2ccccc2)c1OC	Pemphigus Ab inh 70
